Screens as filed in PubChem.
CHO parental Ca: ATP-evoked calcium signal inhibitors, parental CHO, primary screen, counter-screen for OX1R antagonist project, cell-based, fluorescence, Fluo-8 calcium dye; parental CHO-K1, ATP-induced calcium, Fluo-8 fluorescence; inhibition, % at 5.6 µM; hit rate 0.63% among 330,000;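 active = inhibition above that plate's mean sample inhibition plus 3 SD, cut at about 26% in these data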
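Measured by: calcium-sensitive Fluo-8 fluorescence / Test system: CHO parental line / Controls: ATP-challenged DMSO wells low, unchallenged DMSO wells high / Measure: % inhibition / Compound: single nominal dose of 5.6 µM per compound / Replicates: single well per compound, no replicates / Reagent: ATP as calcium-mobilizing challenge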
OX1R antag-1: OX1R (HCRTR1) antagonists, primary screen, fluorescence, CHO/OX1R cells, Fluo-8 calcium, orexin A; Orexin/Hypocretin receptor type 1 (Homo sapiens), O43613; Fluo-8 calcium fluorescence; inhibition, % at 5 µM; hit rate 0.43% among 330,000; AID 434989, 2010;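 active = inhibition above its plate's threshold, mean inhibition of all tested compounds on the plate plus 3 SD, cut at about 37% in these data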
OX1R antag-2: antagonists of human orexin 1 receptor (OX1R). OX1R-expressing cells, FRET antagonist read-out. inhibition, % at 6.6 µM. hit rate 1.8% among 330,000. AID 485270, 2010; in the data active = inhibition mostly above about 38%, no sharp cut-off; inactive = mostly below about 40%
GPR7 antag: GPR7 receptor antagonists, primary screen, cell-based, fluorescence, single concentration; Neuropeptides B/W receptor type 1 (Homo sapiens), P48145; GPR7-expressing cells, fluorescence antagonist assay; inhibition, % at 4.4 µM; hit rate 1.1% among 290,000; in the data active = inhibition above about 16%, passing the limit was not always enough;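 also: cells stimulated with the agonist NPW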
Target sequence (P48145 whole entry, looked up): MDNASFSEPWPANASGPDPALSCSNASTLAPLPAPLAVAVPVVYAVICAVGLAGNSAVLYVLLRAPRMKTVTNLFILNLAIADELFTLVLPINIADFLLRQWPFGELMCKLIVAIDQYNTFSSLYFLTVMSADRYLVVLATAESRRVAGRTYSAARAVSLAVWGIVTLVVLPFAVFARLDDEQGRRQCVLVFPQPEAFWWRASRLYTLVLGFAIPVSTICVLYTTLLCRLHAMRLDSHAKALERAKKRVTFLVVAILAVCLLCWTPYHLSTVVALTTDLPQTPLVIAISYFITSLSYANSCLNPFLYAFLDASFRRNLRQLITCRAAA
MPTP block: mitochondrial permeability transition pore inhibitors, primary screen, biochemical, isolated mouse mitochondria, absorbance; Ca2+ swelling absorbance, 30 min; hit rate 1.4% among 360,000; inhibition, % at 10 µM; AID 602449, 2012;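 active = inhibition of 50% or more, scaled per plate between neutral and stimulator controls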
Rh123 counter: fluorescence retest of MPTP screen hits in isolated mitochondria, single concentration. shares compounds with MPTP block. inhibition, % at 10 µM. hit rate 78% among 5,000. membrane potential, Rhodamine 123 fluorescence; in the data active = inhibition above about 22%
MPTP abs DR: mitochondrial permeability transition pore inhibitors, dose response, biochemical, absorbance, uHTS hits. shares compounds with MPTP block. isolated mitochondria swelling. IC50, µM. hit rate 58% among 780; in the data active = IC50 below about 20 µM
MPTP cs DR: fluorescent counter-screen in isolated mitochondria, dose response, counter-screen for MPTP inhibitor project, biochemical, fluorescence, uHTS hits | isolated mitochondria counterscreen, fluorescence read-out | AID 651564, 2012 | IC50, µM | shares compounds with MPTP block | hit rate 49% among 780; in the data active = IC50 below about 80 µM
Large screens that a line does not name were inactive (follow-up assays come after a bar, where shown). This is a sample that favours compounds with a hit; in the whole collection about 3.8% have one here.

CC1(C)C2CC=C(/C=N/NC(=O)c3ccccc3O)C1C2 (configuration not stated)	MPTP block 50 | Rh123 counter 71
O=C(Nc1cc(S(=O)(=O)Nc2ccccc2Cl)ccc1O)c1cc2c(s1)CCCC2	MPTP block 89 | Rh123 counter 83
CCCNC(=O)C1(C)CCN(Cc2csc3ccccc23)C1 (configuration not stated)	none (no result: CHO parental Ca, OX1R antag-1, OX1R antag-2, GPR7 antag)
CCOC(=O)c1ccc(N2CCN(c3ccccc3F)CC2)c(NC(=O)Nc2ccccc2)c1	CHO parental Ca 39, MPTP block 96 | Rh123 counter 87
Cc1cc(Nc2cccc(F)c2)nc(NCc2ccccc2)n1	MPTP block 92.4 | Rh123 counter 73.4
CC(=O)NCCC(=O)Nc1cc(S(=O)(=O)N2CCOCC2)ccc1Oc1ccccc1	none
CCOc1ccc(/C=C/C(=O)c2ccccc2)cc1	none
CCOC(=O)C(=O)Nc1cc(Cl)ccc1C	none
CCc1ccc(CN(C)C(=O)c2cc(COc3ccc(-n4cncn4)cc3)on2)cc1	MPTP block 58.7 | Rh123 counter 78.1
O=C(Nc1ccncc1)c1c(F)c(F)c(F)c(F)c1F	none
COc1ccc(CCC(=O)N2CCN(c3ccc([N+](=O)[O-])cc3)CC2)cc1OC	none
COC(/C(=N/O)c1ccc(Cl)cc1)c1ccccc1 (configuration not stated)	CHO parental Ca 60, MPTP block 68 | Rh123 counter 76
COc1ccc(NC(=O)CN(C)C(=O)CN2C(=O)NC3(CCCC3)C2=O)cc1	none (no result: GPR7 antag)
OCCC1CN(Cc2cccc3nonc23)CCN1Cc1ccsc1 (configuration not stated)	none
Cc1cc(Nc2ccc(Cl)cc2)nc(NCc2ccccc2)n1	MPTP block 53.4 | Rh123 counter 31.4
Cc1ccn(C(C)CC(=O)Nc2ccc(-c3ccno3)cc2)n1 (configuration not stated)	none
CCc1ccc(NC(=O)C2CCC(CNC(=O)[C@@H]3Cc4ccccc4CN3)CC2)cc1 (some centres not stated)	none
CCOC(=O)c1ccc(NC(=S)NCc2ccco2)cc1	MPTP block 65.0 | Rh123 counter 72.2
COc1ccc(NC(=O)Cn2ccc(C(F)(F)F)n2)cc1S(=O)(=O)N1CCOCC1	none (no result: GPR7 antag)
O=C(Nc1cc(C(F)(F)F)cc(C(F)(F)F)c1)c1ccc(Cn2cc(C(F)(F)F)ccc2=O)cc1	MPTP block 72 | Rh123 counter 25
Cc1cc(Nc2cccc([N+](=O)[O-])c2)n2c(nc3ccccc32)c1C#N	MPTP block 67 | Rh123 counter 93
O=C(COC(=O)c1cc(S(=O)(=O)Nc2ccccc2Cl)ccc1O)Nc1ccc(F)c(F)c1F	OX1R antag-2 34, MPTP block 68 (no result: GPR7 antag) | Rh123 counter 85
C/C(=N/NC(=O)c1cc2ccccc2cc1O)C1C(=O)c2ccccc2C1=O	OX1R antag-2 65, MPTP block 86 | Rh123 counter inactive
CCOC(=O)c1c(C)n(C)c2ccc(OC(=O)c3ccc([N+](=O)[O-])cc3)cc12	none
Cn1nc(C(=O)Nc2cccc(Cl)c2)cc1C(=O)Nc1cccc(Cl)c1	MPTP block 57 | Rh123 counter 84
CC(C)C(=O)N1CCC(CN=CC2=C(O)CC(C)(C)CC2=O)CC1	MPTP block 69 | Rh123 counter 113
COc1cc(/C=N/NC(=O)c2ccc(F)cc2)ccc1OC(=O)c1ccco1	none
COc1ccc(-c2csc(C(O)c3ccc(F)cc3)n2)cc1OC (configuration not stated)	none (no result: CHO parental Ca, OX1R antag-1, OX1R antag-2, GPR7 antag)
O=C(O)CCC(=O)N1N=C(c2ccc(Br)cc2)CC1c1cccs1 (configuration not stated)	MPTP block 81 | Rh123 counter inactive | MPTP abs DR inactive | MPTP cs DR inactive
Cc1ccnc(NCc2cc(Cl)cc(Cl)c2O)c1	none (no result: CHO parental Ca, OX1R antag-1, OX1R antag-2, GPR7 antag)
O=[N+]([O-])c1ccc2[nH]c3c(c2c1)CCCC3	MPTP block 72 | Rh123 counter 71
O=C(CCl)NN1C(=O)NC(c2ccccc2)(c2ccccc2)C1=O	none
O=c1c2ccccc2sn1-c1ccccc1F	none (no result: CHO parental Ca, OX1R antag-1, OX1R antag-2, GPR7 antag)
O=C(Cc1csc(NC(=O)Nc2cccc(Cl)c2)n1)NC1CCCC1	MPTP block 78.6 (no result: GPR7 antag) | Rh123 counter 73.1
O=S(=O)(Nc1ccc2c(c1)OCCO2)c1ccc(F)c(F)c1	none
CN(C)c1ccc(NC(=O)Nc2cccc(Cl)c2)cc1	MPTP block 74 | Rh123 counter 72
COc1ccccc1-c1cn[nH]c1-c1ccc(OCc2ccccc2)cc1O	none
O=[N+]([O-])c1ccc(N(CC(O)CN2CCCCC2)S(=O)(=O)c2ccccc2)cc1 (configuration not stated)	none
Cc1cccc(NC(=O)C2C(c3ccccc3)C2(Cl)Cl)c1C (configuration not stated)	MPTP block 71 | Rh123 counter 77
Cc1noc(C)c1C(=O)Nc1sc(C)c(-c2ccccc2)c1C#N	MPTP block 73.6 | Rh123 counter 79.7
CCOC(=O)c1ccc(-c2c(-c3ccccc3OC)oc3ccccc23)cc1F	none (no result: GPR7 antag)
O=C(CSc1ncnc2c1cnn2-c1ccccc1)Nc1ccccc1	MPTP block 80 | Rh123 counter 43
COc1ccc(NC(=S)N2CCN(C(=O)c3ccccc3)CC2)cc1	none
O=C1/C(=C\c2ccc(O)cc2)SC(=S)N1/N=C/c1ccc(O)cc1	MPTP block 95.6 | Rh123 counter 78.2
O=S(=O)(NCC1CCCO1)c1ccc(-c2ccc(S(=O)(=O)NCC3CCCO3)cc2)cc1 (configuration not stated)	CHO parental Ca 41, OX1R antag-1 40, MPTP block 86 | Rh123 counter 101
CCC(C)(C)NC(=S)Nc1ccc(-c2nc3ccc(C)cc3s2)cc1	MPTP block 85 | Rh123 counter 34
CC(NC(=O)/C(=C\c1ccco1)NC(=O)c1ccccc1Br)C(=O)O (configuration not stated)	none
Cc1ccsc1/C=N/NC(=O)c1ccncc1	none
O=C(Nc1ccc(C(=O)N2CCCC2)cc1)C1CCC1	none (no result: CHO parental Ca, OX1R antag-1, OX1R antag-2, GPR7 antag)
CC(=O)N(C)c1ccc(NC(=O)c2cnn(C)c2)cc1	MPTP block 70 | Rh123 counter inactive
O=C(N/N=C/c1c(O)ccc2ccccc12)c1cccc(C(F)(F)F)c1	OX1R antag-1 56.3, MPTP block 98.9 | Rh123 counter 42.3
